From article PMC6745892 (Journal of Medicinal Chemistry, 2019) come the findings set out here.

The target in one assay is T1, DAGL-α (Mus musculus, UniProt Q6WQJ1).
T1 sequence (Q6WQJ1 1-1044): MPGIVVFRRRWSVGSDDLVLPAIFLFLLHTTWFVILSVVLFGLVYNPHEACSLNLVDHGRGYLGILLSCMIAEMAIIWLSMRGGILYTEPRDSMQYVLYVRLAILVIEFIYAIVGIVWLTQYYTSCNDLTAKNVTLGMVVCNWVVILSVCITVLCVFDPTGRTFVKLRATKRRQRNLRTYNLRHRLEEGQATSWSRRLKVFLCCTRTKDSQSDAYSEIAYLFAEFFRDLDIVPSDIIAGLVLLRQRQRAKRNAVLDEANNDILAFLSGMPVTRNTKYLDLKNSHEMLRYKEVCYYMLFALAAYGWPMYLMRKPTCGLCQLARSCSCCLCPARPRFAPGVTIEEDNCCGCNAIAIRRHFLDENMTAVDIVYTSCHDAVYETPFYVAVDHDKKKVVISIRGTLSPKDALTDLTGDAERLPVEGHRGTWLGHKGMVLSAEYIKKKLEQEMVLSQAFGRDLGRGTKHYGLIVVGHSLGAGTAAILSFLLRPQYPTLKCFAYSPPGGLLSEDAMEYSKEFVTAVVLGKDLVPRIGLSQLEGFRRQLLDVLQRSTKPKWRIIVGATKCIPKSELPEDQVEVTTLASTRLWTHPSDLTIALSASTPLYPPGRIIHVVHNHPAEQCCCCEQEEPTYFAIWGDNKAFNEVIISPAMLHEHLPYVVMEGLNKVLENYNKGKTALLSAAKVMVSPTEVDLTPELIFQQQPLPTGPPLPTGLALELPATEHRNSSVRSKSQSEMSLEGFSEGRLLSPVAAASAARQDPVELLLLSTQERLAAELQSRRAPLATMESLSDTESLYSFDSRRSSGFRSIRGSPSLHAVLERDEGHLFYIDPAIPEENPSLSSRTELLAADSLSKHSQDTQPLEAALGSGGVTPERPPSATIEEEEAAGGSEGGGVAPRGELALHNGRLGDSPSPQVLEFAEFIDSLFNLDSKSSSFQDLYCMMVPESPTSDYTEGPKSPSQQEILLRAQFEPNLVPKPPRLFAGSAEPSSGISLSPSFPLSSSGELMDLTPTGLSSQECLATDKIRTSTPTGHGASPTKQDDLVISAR
In kind it is biochemical. Particulars: ratio of kinact versus KT109 and DH376.

The target of a further assay is T2, mDAGL-α (Mus musculus, UniProt Q6WQJ1).
T2 sequence (Q6WQJ1 1-1044): T1 sequence (Q6WQJ1 1-1044)
As to the kind of experiment: Standard PNP-butyrate surrogate substrate assay. In kind it is biochemical. The method in brief: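 Membrane fraction of HEK293T cells transiently transfected with mDAGL-α, 0.05 μg/μL final, in 50 mM Hepes pH 7.2. Inhibitor in DMSO preincubated 20 min, then PNP-butyrate added (0.3 mM final; 5% DMSO final). OD 420 nm read after 30 min at 20 °C. Data corrected for 10 μM THL background and normalized to DMSO control. N = 2, n = 2; plates kept if Z′ > 0.6.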

Take `O=C(N1CCCC[C@@H]1Cc1ccccc1)n1cc(C(O)(c2ccc(F)cc2)c2ccc(F)cc2)nn1` [Compound 2, (R)-(2-Benzylpiperidin-1-yl)(4-(bis(4-fluorophenyl)(hydroxy)methyl)-1H-1,2,3-triazol-1-yl)methanone]: the “inactivation rate (kinact) times higher than for KT109 and DH376” value on DAGL-α is 2–3 times. Also, the “potency in the standard surrogate substrate assay (in words)” value at mDAGL-α is “low nanomolar”.

As to `O=C(N1CCCC[C@@H]1Cc1ccccc1)n1ncc(C(O)(c2ccc(F)cc2)c2ccc(F)cc2)n1` [Compound 1, (R)-(2-Benzylpiperidin-1-yl)(4-(bis(4-fluorophenyl)(hydroxy)methyl)-2H-1,2,3-triazol-2-yl)methanone], on DAGL-α, the “inactivation rate (kinact) times higher than for KT109 and DH376” value is reported as 2–3 times. For the same compound, the “potency in the standard surrogate substrate assay (in words)” value at mDAGL-α is reported as “low nanomolar”.
